# Experimental data published in paper PMC7231841 (Redox Biology, 2020).
# Columns and labels:
# [1] = tested on: serum IL-1β, IL-6, TNF-α and IFN-γ; assay: LPS challenge mouse acute inflammation model; assay type: in vivo, C57BL/6 mice; conditions: oral, 3 days, LPS 300 μg/kg IP
# In short: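 Female C57BL/6 mice (6–8 weeks, 18–20 g) were acclimatised for 2 days. LPS 300 μg/kg/day was given IP in 500 μL on days −3, −2 and −1 (n = 8 per LPS group). Test compound (10 or 40 mg/kg/day) was given intragastrically in 500 μL saline 4 h after each LPS dose. Dexamethasone 10 mg/kg/day served as positive control. Saline IP controls had n = 3. Sera were taken 24 h after the last dose for cytokine ELISA.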
# RAW264.7 cells [2] = assay: Antioxidant capacity; assay type: cell-based, mouse; conditions: LPS (20 ng/mL) treated RAW 264.7 cells
# In short: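 RAW264.7 cells were pretreated with LPS (20 ng/mL) for 8 h, then exposed to test compound for a further 16 h. SOD activity, GSH-Px activity, GSH/GSSG ratio and MPO activity were measured in the cells. Data are means ± SEM of 3 independent observations, with one-way ANOVA.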
# RAW264.7 cells [3] = assay: Inflammatory factors; assay type: cell-based, mouse
# In short: (§1)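 RAW264.7 cells were pretreated with LPS (20 ng/mL) for 8 h, then exposed to test compound for 16 h. Total RNA was extracted with TRIzol and reverse-transcribed, followed by real-time qRT-PCR. mRNA was normalised to β-actin and expressed as fold of control. Data are means ± SEM, n = 3 independent observations, one-way ANOVA.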
# [4] = In vivo pharmacokinetic assay; set-up: species or system SD rats; conditions: rat
# HepG2-ARE-C8 cells = assay: Nrf2/ARE luciferase reporter assay; assay type: cell-based
# [5] = Stability in simulated gastric fluid and simulated intestinal fluid; assay type: in vitro ADME; conditions: after 8 h, 37 °C, 20 μM
# In short: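 Test compound (20 μM) was incubated separately in commercial artificial gastric and intestinal juices at 37 °C for various times, in three parallel runs. Proteins were precipitated with methanol, vortexed and centrifuged at 5000 rpm for 5 min. Supernatants were analysed by HPLC (C18, 70% methanol, 0.5 mL/min) from peak areas.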
# pH stability in PBS = assay type: physicochemical; conditions: pH 4 to 10, 24 h, 37 °C, 20 μM
# In short: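 PBS was adjusted to pH 4–10 with 0.1 M HCl or NaOH. Test compound (20 μM) was incubated at 37 °C for 24 h, in triplicate. Solutions were filtered and injected directly on HPLC three times. Percent remaining came from peak areas.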
# [6] = biological target: Keap1-Nrf2 interaction (Keap1 Kelch domain / FITC-9mer Nrf2 peptide) (Homo sapiens, UniProt Q14145); assay: Fluorescence polarization; assay type: binding
# [7] = Liver microsome stability; assay type: in vitro ADME, rat
# In short: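 Rat (CD-1 male) liver microsomes from a 20 mg/mL stock were shaken in PBS at 37 °C for 10 min. Test compound was added from a 0.5 mM DMSO solution, with a 20 μM test level. After 5 min preincubation, the reaction was started with NADPH (6 mM stock). It was quenched with ice-cold acetonitrile at 0, 5, 15, 30 and 45 min. Samples were centrifuged at 5000 rpm for 15 min and supernatants analysed by LC-MS/MS. Ketanserin served as reference.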
# Plasma stability = assay type: in vitro ADME, rat; conditions: 20 μM, 37 °C
# In short: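 Test compound (20 μM) was incubated in plasma at 37 °C for various times, in three parallel runs. Proteins were precipitated with methanol, vortexed and centrifuged at 12,000 rpm for 5 min. Supernatants were analysed by HPLC from peak areas.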
# [8] = Parallel artificial membrane permeability assay; assay type: physicochemical; conditions: PAMPA
# In short: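 Effective permeability (Pe) at pH 7.4 was measured by double-sink PAMPA.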
# [9] = HPLC assay for H2O2-induced drug release; assay type: physicochemical
# In short: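 A 10 mM DMSO stock of test compound was diluted to 50 μM final in PBS (10 mM, pH 7.4). H2O2 was added at graded levels (24 h incubation) or at 10 mM (time course), then vortexed. Incubation was at 37 °C in triplicate. Samples taken at intervals were injected directly onto C18 HPLC (70% methanol, 0.5 mL/min, DAD detection). Percent compound came from peak areas against a standard curve.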
# RAW264.7 cells [10] = assay: qRT-PCR and Western blot of Nrf2-ARE driven genes in LPS-treated cells; assay type: cell-based, mouse; conditions: 20 ng/mL LPS 8 h
# In short: as §1
# Keap1-Nrf2 interaction (Keap1 Kelch domain / FITC-9mer Nrf2 peptide), sequence (Q14145 322-609): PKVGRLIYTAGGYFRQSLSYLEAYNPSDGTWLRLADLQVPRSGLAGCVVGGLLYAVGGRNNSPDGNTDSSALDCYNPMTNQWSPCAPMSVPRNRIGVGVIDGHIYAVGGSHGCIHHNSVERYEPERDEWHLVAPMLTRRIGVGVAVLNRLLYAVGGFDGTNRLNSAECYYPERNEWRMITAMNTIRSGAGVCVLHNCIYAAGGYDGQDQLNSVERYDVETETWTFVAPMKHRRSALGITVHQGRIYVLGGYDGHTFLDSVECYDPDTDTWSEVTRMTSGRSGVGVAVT
smiles,measurement,setting,value
"C[C@@H]1C[C@H]2[C@@H]3CCC4=CC(=O)C=C[C@]4(C)[C@@]3(F)[C@@H](O)C[C@]2(C)[C@@]1(O)C(=O)CO [DXM, Dexamethasone, reference compound]",Anti-inflammation effect on serum pro-inflammatory cytokines,[1]; 10 mg/kg,diminished inflammatory response
"COc1ccc(S(=O)(=O)Nc2ccc(N(CC(=O)N3CCSC3=O)S(=O)(=O)c3ccc(OC)cc3)c3ccccc23)cc1 [pro2, 4-methoxy-N-(4-((4-methoxyphenyl)sulfonamido)naphthalen-1-yl)-N-(2-oxo-2-(2-oxothiazolidin-3-yl)ethyl)benzenesulfonamide]",Activities of SOD and GSH-Px,RAW264.7 cells [2],significantly restored the activities
same,GSH/GSSG ratio and MPO activity,RAW264.7 cells [2],restored the levels nearly back to normal
same,LPS-induced elevation of IL-1β and IL-6 protein,"RAW264.7 cells [3]; LPS (20 ng/mL) 8 h, Western blot",almost completely suppressed the elevation
same,mRNA levels of IL-1β and IL-6,"RAW264.7 cells [3]; LPS (20 ng/mL) 8 h, qRT-PCR",significant suppression effects
same,"Suppression of IL-1β, IL-6 and TNF-α production","RAW264.7 cells [3]; LPS (20 ng/mL), culture supernatants, ELISA",obvious superiority in the suppression
same,Cl_F,[4]; I.V. (2 mg/kg),18.5 ± 3.9 mL/min/kg
same,Vz_F,[4]; I.V. (2 mg/kg),6.44 ± 4.09 L/kg
same,Vz_F,[4]; P.O. (10 mg/kg),4.79 ± 2.17 L/kg
same,bioavailability,"[4]; male, SD, plasma, oral",68.1%
same,CL/F,"[4]; male, SD, plasma, po, 10 mg/kg",26.4 ± 1.14 mL/min/kg
same,Relative ARE induction activity under normal conditions,"HepG2-ARE-C8 cells; HepG2-ARE-C8 cells, no LPS",nearly inactive
same,Relative ARE induction activity under various concentrations of LPS,"HepG2-ARE-C8 cells; LPS pretreatment 8 h, then compound 200 nM for 12 h",LPS concentration-dependent enhancement of Nrf2-ARE inducing activity
same,Anti-inflammation effect on serum pro-inflammatory cytokines,[1]; 10 mg/kg,comparable therapeutic effects with DXM
same,Anti-inflammation effect on serum pro-inflammatory cytokines,[1]; 40 mg/kg (high dose),more potent effects
same,Remaining in simulated gastric fluid (SGF),[5],more than 50%
same,Remaining in simulated intestinal fluid (SIF),[5],more than 50%
same,Stability to hydrolysis in PBS,pH stability in PBS,relatively stable
same,Inhibition against Keap-Nrf2 interaction in the FP assay,[6],no inhibition
same,Stability in co-incubation with rat liver microsomes,[7],quite stable
same,Stability in rat plasma,Plasma stability,quite stable
same,Pe at pH 7.4,[8],6.35 10−6 cm/s
same,Prodrug released to parent compound 2,"[9]; 1 mM H2O2, incubating 24 h, PBS pH 7.4, 37 °C",approximately 60%
same,Time to complete release to the parent compound 2,"[9]; 10 mM H2O2, PBS pH 7.4, 37 °C",≤ 3 h
same,Conversion to parent compound 2 determined by HPLC,"[9]; 10 mM H2O2, within 3 h",> 98%
same,"Transcription of Nrf2 targeted genes (HO-1, NQO1, GCLM mRNA)","RAW264.7 cells [10]; compound 500 nM, qRT-PCR",highly enhanced the transcription
same,Protein levels of Nrf2 and downstream antioxidant enzymes,"RAW264.7 cells [10]; then compound 16 h, Western blot",remarkably accumulated Nrf2 protein and elevated downstream antioxidant enzymes
"COc1ccc(S(=O)(=O)N(CC(=O)N2CCSC2=O)c2ccc(N(CC(=O)N3CCSC3=O)S(=O)(=O)c3ccc(OC)cc3)c3ccccc23)cc1 [pro1, N,N'-(naphthalene-1,4-diyl)bis(4-methoxy-N-(2-oxo-2-(2-oxothiazolidin-3-yl)ethyl)benzenesulfonamide)]",Inhibition against Keap-Nrf2 interaction in the FP assay,[6],no inhibition
same,Production of compound 1 from the prodrug in the presence of H2O2,"[9]; H2O2 (10 mM), PBS pH 7.4, 37 °C, UPLC/HRMS",cannot be observed even after 12 h
